PMC5409837 (Science translational medicine, 2017)
Where two headings read alike, the source gives them in different places.

Assays:
Axl phosphorylation = test: Human Phospho-RTK Array in hiPSC-CMs: Axl; type: cell-based; settings: 0-1 μM, 72 hours
hiPSC-CMs [1] = tested on: hiPSC-CMs
hiPSCs = type: cell-based, human
hiPSC-CMs [2] = settings: for LD50: hiPSC-CMs, 72 hour TKI treatment, PrestoBlue cell viability assay
neuropilin 2 (NRP2) = test: Microarray gene expression in hiPSC-CMs after TKI treatment; type: cell-based, human; settings: 1 μM TKI, 72 hour
[3] = patients, cited from earlier work
VEGFC = test: RNA-sequencing of hiPSC-CMs treated with sorafenib: VEGFC; type: cell-based, human; settings: 5 healthy control hiPSC-CM lines, 1 μM, 72 hours
zebrafish heart = settings: cited from earlier work
[4] = Clinical cardiotoxicity in patients; type: in vivo, human; settings: sunitinib first-line, axitinib second-line treatment
hiPSC-CMs [5] = test: Calcium imaging of hiPSC-CMs; type: cell-based, human; settings: 2 hour treatment; for beat rate (calcium imaging) / calcium transient duration: clinically-relevant concentrations
Method in brief: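 hiPSC-CMs (day 30–40 post-differentiation) reseeded on Matrigel-coated chamber slides and exposed to test compound for 2 hours; compound stocks in DMSO at 10 mM. Cells loaded with 5 μM Fluo-4 AM plus 0.02% Pluronic F-127 in Tyrode's solution for 15 min at 37°C, then washed. Spontaneous Ca2+ transients recorded at 37°C by confocal single-cell line scan.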

[6] = tested on: INSR and IGF1R phosphorylation; test: Human Phospho-RTK Array in hiPSC-CMs: INSR and IGF1R; type: cell-based; settings: for INSR and IGF1R phosphorylation: 0-1 μM, 72 hours
[7] = tested on: VEGFR2 and PDGFRα phosphorylation; settings: hiPSC-CMs
hiPSC-CMs [8] = test: Patch clamp electrophysiology; type: cell-based, human; settings: two hour treatment; for action potential duration: clinically-relevant concentrations
hiPSC-CMs [9] = test: High-throughput hiPSC-CM contractility assessment; type: cell-based, human; settings: for alterations in beating rate relative to LD50: commercially-available healthy control hiPSC-CMs, 72 hour treatment
hiPSC-CMs [10] = type: cell-based; settings: for rescue of ponatinib toxicity (hiPSC-CM viability): co-treatment with ponatinib, 72 hours, CellTiter-Glo
Akt protein network = test: Human Phospho-Kinase Antibody Array in hiPSC-CMs after IGF1 or insulin; type: cell-based; settings: 12 hour IGF1 or insulin treatment
hiPSC-ECs = test: TKI cytotoxicity in hiPSC-derived endothelial cells; type: cell-based
hiPSC-CMs [11] = settings: cited from earlier work
hiPSC-CFs = test: TKI cytotoxicity in hiPSC-derived cardiac fibroblasts; type: cell-based
[12] = quantitative and qualitative viability assays

COc1cc2nccc(Oc3ccc(NC(=O)C4(C(=O)Nc5ccc(F)cc5)CC4)cc3)c2cc1OC [cabozantinib]
Axl phosphorylation (Axl phosphorylation): decreased Axl phosphorylation

COc1cccc2c1C(=O)c1c(O)c3c(c(O)c1C2=O)C[C@@](O)(C(=O)CO)C[C@@H]3O[C@H]1C[C@H](N)[C@H](O)[C@H](C)O1 [doxorubicin]
cardiac safety index (hiPSC-CMs [1]; human, 72 h): ≤ 0.10 | toxicity in hiPSCs at 0.1 μM (hiPSCs): lethal | toxicity in undifferentiated hiPSCs (hiPSCs): substantially enhanced in hiPSCs | LD50 (hiPSC-CMs [2]): 0.78 µM

CNC(=O)c1cc(Oc2ccc(NC(=O)Nc3ccc(Cl)c(C(F)(F)F)c3)cc2)ccn1 [sorafenib]
increase in expression of neuropilin 2 (neuropilin 2 (NRP2)): two-fold | clinical cardiotoxicity ([3]; ref Table S2, 20): causes ventricular dysfunction and heart failure clinically | VEGFC expression (VEGFC): increased expression | cardiotoxicity in zebrafish heart (zebrafish heart): induces cardiomyocyte death and contractility defects in the zebrafish heart | cytotoxicity in all eleven healthy control hiPSC-CM lines (hiPSC-CMs [2]): highly cytotoxic | LD50 (hiPSC-CMs [2]): 3.4 µM

C#Cc1cccc(Nc2ncnc3cc(OCCOC)c(OCCOC)cc23)c1 [erlotinib]
LD50 (hiPSC-CMs [2]): 87.60 µM

CNC(=O)c1ccccc1Sc1ccc2c(/C=C/c3ccccn3)n[nH]c2c1 [axitinib]
clinical cardiotoxicity in the two kidney cancer patients [4]: no significant clinical cardiotoxicity | calcium imaging parameters (transient amplitude, transient duration, beating rate) (hiPSC-CMs [5]): did not significantly alter parameters such as calcium transient amplitude, transient duration, or beating rate | fold enhancement of INSR/IGF1R phosphorylation [6]: two-fold | INSR and IGF1R phosphorylation [6]: increased INSR and IGF1R phosphorylation | VEGFR2 and PDGFRα phosphorylation ([7]; 0-1 μM, 72 hours, sub-cytotoxic concentrations): the strongest dual-inhibition | action potential duration (hiPSC-CMs [8]): did not alter action potential duration | toxicity in undifferentiated hiPSCs (hiPSCs): extremely toxic to hiPSCs | contraction irregularities (hiPSC-CMs [9]; clinically-relevant concentrations): Neither DMSO nor axitinib elicited contraction irregularities | difference in cytotoxicity between TKI-receiving patient hiPSC-CMs and healthy control hiPSC-CM lines (hiPSC-CMs [2]): did not observe a significant difference in cytotoxicity | relative cytotoxicity among TKIs in hiPSC-CMs (hiPSC-CMs [2]): the least cytotoxic TKI in hiPSC-CMs

Cc1ccc(NC(=O)c2ccc(CN3CCN(C)CC3)cc2)cc1Nc1nccc(-c2cccnc2)n1 [imatinib]
calcium imaging parameters (transient amplitude, transient duration, beating rate) (hiPSC-CMs [5]): did not significantly alter parameters such as calcium transient amplitude, transient duration, or beating rate

COc1cc2c(Nc3ccc(Br)cc3F)ncnc2cc1OCC1CCN(C)CC1 [vandetanib]
beat rate (calcium imaging) (hiPSC-CMs [5]): decreased beat rate | calcium transient duration (hiPSC-CMs [5]): prolonged calcium transient duration | clinical QT interval prolongation and arrhythmias [3]: cause dangerous QT interval prolongation and arrhythmias clinically | cellular beating rate (patch clamp) (hiPSC-CMs [8]): decreased cellular beating rate | action potential duration (hiPSC-CMs [8]): significantly prolonged action potential duration | alterations in beating rate relative to LD50 (hiPSC-CMs [9]): alterations in hiPSC-CM beating rate and other parameters at doses lower than LD50 cytotoxicity values

IGF1
rescue of ponatinib toxicity (hiPSC-CM viability) (hiPSC-CMs [10]): cardioprotective effect | rescue of ponatinib toxicity (hiPSC-CM viability) (hiPSC-CMs [10]; listed as IGF): significantly rescued ponatinib toxicity | phosphorylation of Akt protein network (Akt protein network): enhanced phosphorylation of the anti-apoptotic Akt protein network

insulin
rescue of doxorubicin cytotoxicity in hiPSC-CMs (hiPSC-CMs [10]; co-treatment with doxorubicin): rescued hiPSC-CMs from doxorubicin cytotoxicity | phosphorylation of Akt protein network (Akt protein network): enhanced phosphorylation of the anti-apoptotic Akt protein network

Cc1ccc(C(=O)Nc2ccc(CN3CCN(C)CC3)c(C(F)(F)F)c2)cc1C#Cc1cnc2cccnn12 [ponatinib]
relative cytotoxicity in hiPSC-ECs (hiPSC-ECs): the most cytotoxic TKIs in hiPSC-ECs | increase in expression of neuropilin 2 (neuropilin 2 (NRP2)): two-fold | fold enhancement of INSR/IGF1R phosphorylation [6]: two-fold | INSR and IGF1R phosphorylation [6]: increased INSR and IGF1R phosphorylation | VEGFR2/PDGFR inhibition at nanomolar concentrations [7]: complete VEGFR2/PDGFR inhibition | mitochondrial stress and contraction abnormalities in hiPSC-CMs (hiPSC-CMs [11]): induce mitochondrial stress and elicit contraction abnormalities in hiPSC-CMs | relative cytotoxicity in hiPSC-CFs (hiPSC-CFs): the highest cytotoxicities | LD50 (hiPSC-CMs [2]): 4.3 µM | cytotoxicity in all eleven healthy control hiPSC-CM lines (hiPSC-CMs [2]; [12]): highly cytotoxic

Cc1cn(-c2cc(NC(=O)c3ccc(C)c(Nc4nccc(-c5cccnc5)n4)c3)cc(C(F)(F)F)c2)cn1 [nilotinib]
beat rate (calcium imaging) (hiPSC-CMs [5]): decreased beat rate | calcium transient duration (hiPSC-CMs [5]): prolonged calcium transient duration | clinical QT interval prolongation and arrhythmias [3]: cause dangerous QT interval prolongation and arrhythmias clinically | cardiac safety index (hiPSC-CMs [1]; human, 72 h): ≤ 0.10 | cellular beating rate (patch clamp) (hiPSC-CMs [8]): decreased cellular beating rate | action potential duration (hiPSC-CMs [8]): significantly prolonged action potential duration | alterations in beating rate relative to LD50 (hiPSC-CMs [9]): alterations in hiPSC-CM beating rate and other parameters at doses lower than LD50 cytotoxicity values

CNC(=O)c1cc(Oc2ccc(NC(=O)Nc3ccc(Cl)c(C(F)(F)F)c3)c(F)c2)ccn1 [regorafenib]
relative cytotoxicity in hiPSC-ECs (hiPSC-ECs): the most cytotoxic TKIs in hiPSC-ECs | increase in expression of neuropilin 2 (neuropilin 2 (NRP2)): two-fold | VEGFR2/PDGFR inhibition at nanomolar concentrations [7]: complete VEGFR2/PDGFR inhibition | cardiac safety index (hiPSC-CMs [1]; value from 0-1, 0.10 = threshold for highly cardiotoxic compounds): below 0.10 | relative cytotoxicity in hiPSC-CFs (hiPSC-CFs): the highest cytotoxicities | LD50 (hiPSC-CMs [2]): 7.1 µM | cytotoxicity in all eleven healthy control hiPSC-CM lines (hiPSC-CMs [2]; [12]): highly cytotoxic

CCN(CC)CCNC(=O)c1c(C)[nH]c(/C=C2\C(=O)Nc3ccc(F)cc32)c1C [sunitinib]
clinical cardiotoxicity in the two kidney cancer patients [4]: no significant clinical cardiotoxicity | difference in cytotoxicity between TKI-receiving patient hiPSC-CMs and healthy control hiPSC-CM lines (hiPSC-CMs [2]): did not observe a significant difference in cytotoxicity
